Data set [1] is described as follows: Ratio of drug level in blood to plasma in F344 rat after 5 mins. It is filed as ADME.
A short description of data set [2]: Ratio of drug level in blood to plasma in cynomolgus monkey after 5 mins. The format is ADME, Macaca fascicularis.
Data set [3] is described as follows: Drug metabolism in F344 rat feces assessed as N-acetylated 1,4-dideoxy-1,4-imino-D-arabinitol formation by LC-MS/MS method. The format is ADME, tissue-based.
Data set [4] is described as follows: Drug metabolism in human kidney S9 fractions at 0.42 uCi/ml assessed as metabolite formation in presence of NADPH after 1 hr at 37 degC by LC-MS/MS method. To be noted: s9, 1 h. It is filed as ADME, tissue-based.
Data set [5] deals with Plasma. The data set is described as follows: Drug metabolism in po dosed F344 rat plasma by LC-MS/MS method. The settings on record: in vivo. It is filed as ADME, organism-based.
Data set [6] concerns Cynomolgus monkey. Nature of the data set: Drug excretion in cynomolgus monkey assessed as drug level found during cage washing at 3 mg/kg, iv administered as single dose after 0 to 48 hrs by scintillation counting method. The format is ADME, organism-based, Macaca fascicularis. The settings on record: in vivo. Also on record: dose 3 mg/kg, route intravenous. The procedure, abridged:
(§1)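 Fasted cynomolgus monkeys (n = 4) received [14C]-labelled drug at 3 mg/kg, iv via saphenous vein (191 µCi/kg) or orally by stomach catheter (156.5 µCi/kg). Urine, feces and water cage-wash were collected to 336 h. Samples were counted by liquid scintillation; feces were homogenized in 4-fold water. Results are % of dose, mean ± S.D.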

Data set [7] concerns Cynomolgus monkey. Nature of the data set: Drug excretion in cynomolgus monkey assessed as drug level found during cage washing at 3 mg/kg, po administered as single dose after 0 to 336 hrs by scintillation counting method. It is filed as ADME, organism-based, Macaca fascicularis. Also on record: dose 3 mg/kg, route oral. The settings on record: in vivo. The procedure, abridged:
as §1

Data set [8] can be described thus: Drug excretion in cynomolgus monkey urine at 3 mg/kg, po administered as single dose after 48 hrs by scintillation counting method. The settings on record: in vivo.
The nature of data set [9]: Half life in cynomolgus monkey at 3 mg/kg, po administered as single dose by LC-MS/MS method. It is filed as ADME, organism-based, Macaca fascicularis. Also on record: dose 3 mg/kg, route oral. The settings on record: in vivo. The procedure, abridged:
(§2)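 Male F344 rats (146–185 g) and male cynomolgus monkeys (3.48–4.29 kg), n = 4 each, fasted overnight, received single iv or oral doses of 0.3, 1.0, 3.0 or 10.0 mg/kg. Monkeys had 2-week washouts between doses. Plasma was sampled to 48 h and assayed by LC-MS/MS with deuterated internal standard. Noncompartmental analysis: tmax observed; t1/2 by regression on ≥3 terminal log points; Vss = dose·AUMC/(AUC0–inf)²; Foral = oral/iv AUC0–inf at the same dose.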

Data set [10] in a line: Cmax in cynomolgus monkey at 1 mg/kg, po administered as single dose by LC-MS/MS method. The format is ADME, organism-based, Macaca fascicularis. Also noted: dose 1 mg/kg, route oral. To be noted: in vivo. The procedure, abridged:
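Fasted male F344 rats (146–185 g) and cynomolgus monkeys (3.48–4.29 kg), n = 4 each, received a single oral dose; monkeys had 2-week washouts. Plasma sampled up to 48 h, stored at […], assayed by LC-MS/MS with a deuterated internal standard. Cmax taken from observed data by noncompartmental analysis; mean ± S.D. (n = 3 or 4).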

A short description of data set [11]: AUClast in cynomolgus monkey at 3 mg/kg, po administered as single dose by LC-MS/MS method. Also noted: time 0 - last, dose 3 mg/kg, route oral. The format is ADME, organism-based, Macaca fascicularis. To be noted: plasma. The method in brief: (§3)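 Fasted male F344 rats (146–185 g) or male cynomolgus monkeys (3.48–4.29 kg), n = 4 per dose, given single iv or oral dose of 0.3, 1.0, 3.0 or 10.0 mg/kg; monkeys dosed with 2-week washouts. Blood sampled to 48 h; plasma stored frozen. LC-MS/MS with deuterated internal standard. Noncompartmental analysis: AUClast by trapezoidal rule; AUC0–inf = AUClast + Ctz/terminal rate constant; mean ± S.D.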

The nature of data set [12]: AUClast in F344 rat at 3 mg/kg, po administered as single dose by LC-MS/MS method. The format is ADME, organism-based. Also on record: time 0 - last, dose 3 mg/kg, route oral. The settings on record: plasma. The method in brief: as §3
A short description of data set [13]: Half life in F344 rat at 3 mg/kg, po administered as single dose by LC-MS/MS method. It is filed as ADME, organism-based. Also noted: dose 3 mg/kg, route oral. The settings on record: in vivo. The method in brief:
as §2

Take `C[C@H]1O[C@@H](O[C@H]2[C@H](O)[C@@H](O)[C@@H](O[14C@H]3[14C@H](O)[14CH2]N[14C@@H]3[14CH2]O)O[C@@H]2CO)[C@H](O)[C@@H](O)[C@@H]1O`: the blood plasma ratio at 5 min in data set [1] was 0.575; in [2] it was 0.595. The Drug metabolism result is given as “metabolite_detected” in data set [3], “metabolite_not_detected” in data set [4] and “metabolite_not_detected” in data set [5]. Besides, the Drug excretion is 13.7% in data set [6], 1.35% in data set [7] and 2.9% in data set [8].

For `C[C@H]1O[C@@H](O[C@H]2[C@H](O)[C@@H](O)[C@@H](O[C@H]3[C@H](O)CN[C@@H]3CO)O[C@@H]2CO)[C@H](O)[C@@H](O)[C@@H]1O`, the half-life (usually the time in which the quantity being followed falls by half) in data set [9] is 2.12 h; in [13], 4.16 h. Further, the highest level in data set [10] (Cmax) was 15.3 ng/mL. The results for the AUC(0-t) in data set [11] and in data set [12] were 186 ng·h/mL and 324 ng·h/mL, respectively.

The values above are taken from ChEMBL document CHEMBL3526127, “Absorption, elimination, and metabolism of CS-1036, a novel α-amylase inhibitor in rats and monkeys, and the relationship between gastrointestinal distribution and suppression of glucose absorption” (Drug Metab Dispos, 2013).
